ChEMBL document CHEMBL3228001, “Rigid congeners of dopamine based on octahydrobenzo[f]quinoline: peripheral and central effects” (1979)
Structures can show the parent of a compound that is named as a salt. The source made the active and inactive calls.

How the values were obtained:
[1] = tested on: Rattus norvegicus; assay: Dopaminergic activity in Sprague-Dawley rat assessed as stereotyped behavior characterized by sniffing and biting at 0.5 to 2 mg/kg, sc; format: functional, organism-based
Method in brief: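 Male Sprague-Dawley rats in groups of 10 received agents sc, dissolved in distilled water containing 0.1% sodium metabisulfite, and were scored for stereotyped sniffing and biting. Testing ran 08:00-18:00 h in sound-proofed rooms at 21 ± 2 °C. The reported range runs from the threshold dose to the dose producing the maximum attainable response, in mg/kg sc.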

[2] = tested on: Mus musculus; assay: Dopaminergic activity in albino mouse assessed as stereotyped behavior characterized by sniffing and biting at 1.5 to 4 mg/kg, sc; format: functional, organism-based
[3] = tested on: Mus musculus; assay: Dopaminergic activity in albino mouse assessed as induction of climbing behavior at 0.5 to 1.5 mg/kg, sc; format: functional, organism-based
Method in brief: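 Male albino mice (20-25 g, N = 10) received agents sc in water with 0.1% sodium metabisulfite. They were placed in perspex cages lined with wire mesh and counted as climbing when holding the wire with all four paws. Read-outs were climbing index (% time climbing in the 30 min after the first climb) and maximum single-climb time. Range given is threshold to maximal dose.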

[4] = tested on: Mus musculus; assay: Dopaminergic activity in albino mouse assessed as induction of ipsilateral circling behavior at 0.25 to 1 mg/kg, sc; format: functional, organism-based
Method in brief: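 Mice received a unilateral caudate-putamen electrolesion (1.5 mA, 15 s). After 14 days they were screened with apomorphine HCl 1.0 mg/kg sc, and animals circling ≥7 ipsilateral revolutions/2 min were kept. After 7 days' recovery, agents were given sc and complete one-direction revolutions were counted manually. Lesion sites were verified histologically. Range given is threshold to maximal dose.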

[5] = tested on: Rattus norvegicus; assay: Dopaminergic activity in Sprague-Dawley rat assessed as hyperactivity up to 6.25 to 50 ug administered into nucleus accumbens; format: functional, organism-based
Method in brief: (§1)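 Male Sprague-Dawley rats (250 ± 26 g) had guide cannulae implanted for bilateral injection into caudate-putamen and nucleus accumbens, and were used 10–14 days later. Nialamide 100 mg/kg ip was given 2 h before. Drug in N2-bubbled water (minimal DMF if needed), 1–2 µL over 60 s. Hyperactivity was read as photocell counts/5 min, stereotypy was scored, and cannula sites were checked histologically.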

[6] = tested on: Rattus norvegicus; assay: Dopaminergic activity in Sprague-Dawley rat assessed as stereotyped behavior characterized by continous sniffing up to 12.5 to 50 ug administered into nucleus accumbens; format: functional, organism-based; method in brief: as §1
[7] = tested on: Rattus norvegicus; assay: Dopaminergic activity in Sprague-Dawley rat assessed as biting behavior up to 50 ug administered into nucleus accumbens; format: functional, organism-based; method in brief: as §1
[8] = tested on: Rattus norvegicus; assay: Dopaminergic activity in Sprague-Dawley rat assessed as hyperactivity behavior administered into nucleus caudate-putamen measured up to 25 ug from 30 to 45 mins to persisted up to 5 to 6 hrs; format: functional, organism-based; method in brief: as §1
[9] = tested on: Rattus norvegicus; assay: Dopaminergic activity in Sprague-Dawley rat assessed as stereotypic behavior administered into caudate-putamen measured up to 25 ug from 5 to 15 mins to persisted up to 5 to 6 hrs; format: functional, organism-based; method in brief: as §1
[10] = tested on: Rattus norvegicus; assay: Dopaminergic activity in Sprague-Dawley rat assessed as hyperactivity up to 25 ug administered into caudate-putamen; format: functional, organism-based; method in brief: as §1
[11] = tested on: Rattus norvegicus; assay: Dopaminergic activity in Sprague-Dawley rat assessed as stereotyped behavior characterized by continous sniffing up to 25 ug administered into caudate-putamen; format: functional, organism-based; method in brief: as §1
[12] = tested on: Rattus norvegicus; assay: Dopaminergic activity in Sprague-Dawley rat assessed as hyperactivity behavior administered into nucleus caudate-putamen measured up to 25 ug from 30 to 45 mins to persisted up to 3 hrs; format: functional, organism-based; method in brief: as §1
[13] = tested on: Rattus norvegicus; assay: Dopaminergic activity in Sprague-Dawley rat assessed as stereotypic behavior administered into caudate-putamen measured up to 25 ug from 5 to 15 mins to persisted up to 3 hrs; format: functional, organism-based; method in brief: as §1
[14] = tested on: Rattus norvegicus; assay: Dopaminergic activity in Sprague-Dawley rat assessed as stereotyped behavior characterized by sniffing and biting at up to 10 mg/kg, sc; format: functional, organism-based; set-up: dose 10 mg/kg
Method in brief: (§2)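 Male Sprague-Dawley rats, groups of 10, were dosed sc in distilled water with 0.1% sodium metabisulfite, with solvent controls. Stereotyped sniffing and biting were scored as for intracerebral tests at 21 ± 2 °C between 08:00 and 18:00 h. Dose range runs from the threshold dose to the dose giving maximal response, in mg/kg sc.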

[15] = tested on: Mus musculus; assay: Dopaminergic activity in albino mouse assessed as stereotyped behavior characterized by sniffing and biting at up to 10 mg/kg, sc; format: functional, organism-based; set-up: dose 10 mg/kg
Method in brief: (§3)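 Male albino mice (20–25 g, N = 10) were dosed sc in water containing 0.1% sodium metabisulfite and scored for stereotyped sniffing and biting. Dose range runs from the threshold dose to the dose giving maximal response, in mg/kg sc.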

[16] = tested on: Mus musculus; assay: Dopaminergic activity in albino mouse assessed as induction of climbing behavior up to 10 mg/kg, sc; format: functional, organism-based; set-up: dose 10 mg/kg
Method in brief: (§4)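 Male albino mice (20–25 g, N = 10) were dosed sc in water with 0.1% sodium metabisulfite and placed in wire-mesh-lined cages. A mouse counted as climbing when holding the wire with all four paws. Measures: climbing index (% time climbing in the 30 min after the first climb) and maximum single-climb time. Doses run from threshold to maximal response.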

[17] = tested on: Mus musculus; assay: Dopaminergic activity in albino mouse assessed as induction of ipsilateral circling behavior up to 10 mg/kg, sc; format: functional, organism-based; set-up: dose 10 mg/kg
Method in brief: (§5)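 Male albino mice (30–35 g) received a unilateral caudate-putamen electrolesion (1.5 mA, 15 s) and 14 days of recovery. Only mice circling ≥7 ipsilateral revolutions/2 min after apomorphine HCl 1.0 mg/kg sc were kept, with a further 7 days of recovery. After sc dosing, complete revolutions in one direction were counted manually. Lesion sites were verified afterwards.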

[18] = tested on: Canis familiaris; assay: Emetic activity in sc dosed dogs assessed as frequency of vomiting for 1 hr relative to apomorphine; format: functional, Canis lupus familiaris
[19] = tested on: Felis catus; assay: Inhibition of electrical-stimulation of postganglionic cardioaccelerator nerve in iv dosed cat; format: functional; details: read-out: ID50 (the source's name)
Method in brief: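 Cats were anaesthetised with sodium pentobarbital 30 mg/kg and ventilated. The right postganglionic cardioaccelerator nerves were stimulated with bipolar electrodes (2 Hz, 5 ms pulses, supramaximal voltage, 20–30 s trains), and heart rate was read by cardiotachometer. Doses were spaced at 0.48 log intervals, and the dose inhibiting positive chronotropic responses by 50% was calculated.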

[20] = tested on: Rattus norvegicus; assay: Dopaminergic activity in Sprague-Dawley rat assessed as stereotyped behavior characterized by sniffing and biting at 1 to 10 mg/kg, sc; format: functional, organism-based; method in brief: as §2
[21] = tested on: Rattus norvegicus; assay: Dopaminergic activity in Sprague-Dawley rat assessed as stereotyped behavior characterized by sniffing and biting at 0.025 to 0.05 mg/kg, sc; format: functional, organism-based; method in brief: as §2
[22] = tested on: Mus musculus; assay: Dopaminergic activity in albino mouse assessed as stereotyped behavior characterized by sniffing and biting at 1 to 2 mg/kg, sc; format: functional, organism-based; method in brief: as §3
[23] = tested on: Mus musculus; assay: Dopaminergic activity in albino mouse assessed as induction of climbing behavior at 0.025 to 1 mg/kg, sc; format: functional, organism-based; method in brief: as §4
[24] = tested on: Mus musculus; assay: Dopaminergic activity in albino mouse assessed as induction of ipsilateral circling behavior at 0.5 to 2 mg/kg, sc; format: functional, organism-based; method in brief: as §5
[25] = tested on: Mus musculus; assay: Dopaminergic activity in sc dosed albino mouse assessed as induction of ipsilateral circling behavior; format: functional, organism-based; method in brief: as §5
[26] = tested on: Mus musculus; assay: Dopaminergic activity in albino mouse assessed as induction of climbing behavior at 0.025 to 1 mg/kg, sc after 120 mins; format: functional, organism-based; method in brief: as §4
[27] = tested on: Mus musculus; assay: Dopaminergic activity in albino mouse assessed as induction of ipsilateral circling behavior at 0.5 to 2 mg/kg, sc after 120 mins; format: functional, organism-based; method in brief: as §5
[28] = Induction of pecking activity in pigeons assessed as counts for 1 hr relative to apomorphine; format: functional, Columbidae
Method in brief: (§6)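 Pigeons were dosed im, with doses spaced at 0.3 log intervals, and pecks were counted over 1 h. Pecking after 1.63 µmol apomorphine hydrochloride was taken as the 100% response.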

[29] = tested on: Rattus norvegicus; assay: Dopaminergic activity in Sprague-Dawley rat assessed as stereotyped behavior characterized by periodic biting associated with sniffing administered into nucleus accumbens; format: functional, organism-based; method in brief: as §1
[30] = tested on: Rattus norvegicus; assay: Dopaminergic activity in Sprague-Dawley rat assessed as locomotor and stereotypic behavior administered into nucleus accumbens measured up to 25 ug from 5 to 15 mins to persisted up to 5 to 6 hrs; format: functional, organism-based; method in brief: as §1
[31] = tested on: Mus musculus; assay: Dopaminergic activity in albino mouse assessed as stereotyped behavior characterized by sniffing and biting at 0.05 to 1 mg/kg, sc; format: functional, organism-based; method in brief: as §3
[32] = tested on: Mus musculus; assay: Dopaminergic activity in albino mouse assessed as induction of climbing behavior at 0.1 to 0.5 mg/kg, sc; format: functional, organism-based; method in brief: as §4
[33] = tested on: Mus musculus; assay: Dopaminergic activity in albino mouse assessed as induction of ipsilateral circling behavior at 0.05 to 0.5 mg/kg, sc; format: functional, organism-based; method in brief: as §5
[34] = tested on: Mus musculus; assay: Dopaminergic activity in albino mouse assessed as induction of climbing behavior at 0.5 mg/kg, sc up to 30 mins; format: functional; details: route subcutaneous; method in brief: as §4
[35] = tested on: Mus musculus; assay: Dopaminergic activity in albino mouse assessed as induction of climbing behavior at 0.1 to 0.5 mg/kg, sc after 120 mins; format: functional, organism-based; method in brief: as §4
[36] = tested on: Mus musculus; assay: Dopaminergic activity in albino mouse assessed as induction of ipsilateral circling behavior at 0.05 to 0.5 mg/kg, sc after 120 mins; format: functional, organism-based; method in brief: as §5
[37] = tested on: Canis familiaris; assay: Emetic activity in sc dosed dogs assessed as frequency of vomiting for 1 hr; format: functional; details: Canis lupus familiaris
Method in brief: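 At least five dogs per compound were dosed sc, with doses spaced at 0.3 log intervals. Vomiting frequency was recorded over 1 h.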

[38] = Induction of pecking activity in pigeons assessed as counts for 1 hr; format: functional; details: Columbidae; method in brief: as §6

Compound	Activity [5]	Activity [6]	Activity [8]	Activity [9]	Activity [10]	Activity [11]	Activity [12]	Activity [13]	Activity [14]	Activity [15]	Activity [16]	Activity [17]	fold change (FC) [18]	ED50 [19]	other results
CN1CCc2cccc3c2[C@H]1Cc1ccc(O)c(O)c1-3	–	–	–	–	–	–	–	–	–	–	–	–	–	–	Activity [1]: Active; Activity [2]: Active; Activity [3]: Active; Activity [4]: Active
NCCc1ccc(O)c(O)c1	Active	Active	Active	Active	–	–	–	–	–	–	–	–	–	–	Activity [7]: inactive
Oc1ccc2c(c1O)CC[C@@H]1NCCC[C@H]21 (relative stereo)	inactive	inactive	–	–	inactive	inactive	Active	Active	inactive	inactive	inactive	inactive	0.024	0.027 µmol/kg	–
CCN1CCC[C@@H]2c3ccc(O)c(O)c3CC[C@@H]21 (relative stereo)	Active	Active	–	–	Active	–	Active	Active	inactive	inactive	inactive	inactive	0.053	–	–
Oc1ccc2c(c1O)CC[C@H]1NCCC[C@H]21 (relative stereo)	inactive	inactive	–	–	Active	Active	Active	Active	–	inactive	inactive	inactive	4.5	0.0007 µmol/kg	Activity [20]: Active
CCN1CCC[C@@H]2c3ccc(O)c(O)c3CC[C@H]21 (relative stereo)	inactive	–	Active	Active	Active	Active	–	–	–	–	–	–	4.9	0.0005 µmol/kg	Activity [7]: Active; Activity [21]: Active; Activity [22]: Active; Activity [23]: Active; Activity [24]: Active; Activity [25]: Dose-dependent effect; Activity [26]: Active; Activity [27]: Active; fold change (FC) [28]: 0.39
CCCN1CCC[C@@H]2c3ccc(O)c(O)c3CC[C@H]21 (relative stereo)	Active	–	Active	Active	Active	Active	–	–	–	–	–	–	2.7	0.0003 µmol/kg	Activity [29]: Active; Activity [30]: Active; Activity [21]: Active; Activity [31]: Active; Activity [32]: Active; Activity [33]: Active; Activity [34]: >90%; Activity [25]: Dose-dependent effect; Activity [35]: Active; Activity [36]: Active; fold change (FC) [28]: 0.32
CCCN1CCC[C@@H]2c3ccc(O)c(O)c3CC[C@@H]21 (relative stereo)	inactive	inactive	–	–	inactive	inactive	Active	Active	inactive	inactive	inactive	inactive	–	–	–
CN1CCc2cccc3c2[C@H]1Cc1ccc(O)c(O)c1-3 [APOMORPHINE HYDROCHLORIDE]	–	–	–	–	–	–	–	–	–	–	–	–	–	–	ED50 [37]: 0.14 µmol/kg; ED50 [38]: 0.77 µmol/kg
CN1CCc2cccc3c2[C@H]1Cc1ccc(O)c(O)c1-3 [APOMORPHINE]	–	–	–	–	–	–	–	–	–	–	–	–	–	0.019 µmol/kg	–
